Test results taken from ChEMBL document CHEMBL5696442, “Discovery of type II inhibitors of TGFβ-activated kinase 1 (TAK1) and mitogen-activated protein kinase kinase kinase kinase 2 (MAP4K2)” (J Med Chem, 2015).

Tests used:
[1] = biological target: Mitogen-activated protein kinase kinase kinase 20 (Homo sapiens, UniProt Q9NYL2); test: Inhibition of ZAK Lys1 labeling site in human Huh-7 cell lysate at 1 uM by KiNativ Profiling analysis relative to control; format: subcellular
[2] = biological target: T1, Serine/threonine-protein kinase greatwall (Homo sapiens) (UniProt Q96GX5); test: Inhibition of MASTL ATP Loop labeling site in human A-375 cells at 0.05 uM by KiNativ Profiling analysis relative to control; format: cell-based
T1 sequence (whole entry): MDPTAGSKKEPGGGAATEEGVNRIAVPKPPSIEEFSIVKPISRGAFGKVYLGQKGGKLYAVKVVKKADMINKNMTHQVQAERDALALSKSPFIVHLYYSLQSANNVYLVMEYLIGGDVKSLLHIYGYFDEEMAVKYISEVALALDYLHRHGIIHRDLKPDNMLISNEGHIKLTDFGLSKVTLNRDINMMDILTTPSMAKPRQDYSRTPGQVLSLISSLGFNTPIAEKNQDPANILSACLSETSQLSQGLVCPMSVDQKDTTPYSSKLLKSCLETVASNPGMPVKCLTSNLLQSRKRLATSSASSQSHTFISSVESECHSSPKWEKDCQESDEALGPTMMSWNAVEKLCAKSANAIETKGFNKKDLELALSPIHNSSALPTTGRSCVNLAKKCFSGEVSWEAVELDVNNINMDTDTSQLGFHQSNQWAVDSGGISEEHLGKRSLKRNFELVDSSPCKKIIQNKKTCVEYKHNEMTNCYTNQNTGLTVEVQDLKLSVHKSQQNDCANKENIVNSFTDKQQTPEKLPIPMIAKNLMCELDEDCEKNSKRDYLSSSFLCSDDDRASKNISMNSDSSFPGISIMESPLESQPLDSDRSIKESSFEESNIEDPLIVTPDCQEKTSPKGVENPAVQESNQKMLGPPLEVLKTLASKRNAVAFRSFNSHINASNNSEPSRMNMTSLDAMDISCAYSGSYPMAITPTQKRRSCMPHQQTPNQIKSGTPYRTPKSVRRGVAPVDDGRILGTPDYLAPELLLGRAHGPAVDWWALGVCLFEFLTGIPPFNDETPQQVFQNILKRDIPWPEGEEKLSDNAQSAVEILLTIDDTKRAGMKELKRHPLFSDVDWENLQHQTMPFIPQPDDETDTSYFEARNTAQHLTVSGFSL

[3] = biological target: T2, Phosphatidylinositol 5-phosphate 4-kinase type-2 gamma (Homo sapiens) (UniProt Q8TBX8); test: Inhibition of PIP4K2C ATP labeling site harbouring VKELPTLKDMDFLNK in human A-375 cells at 0.05 uM by KiNativ Profiling analysis relative to control; format: cell-based
T2 sequence (whole entry): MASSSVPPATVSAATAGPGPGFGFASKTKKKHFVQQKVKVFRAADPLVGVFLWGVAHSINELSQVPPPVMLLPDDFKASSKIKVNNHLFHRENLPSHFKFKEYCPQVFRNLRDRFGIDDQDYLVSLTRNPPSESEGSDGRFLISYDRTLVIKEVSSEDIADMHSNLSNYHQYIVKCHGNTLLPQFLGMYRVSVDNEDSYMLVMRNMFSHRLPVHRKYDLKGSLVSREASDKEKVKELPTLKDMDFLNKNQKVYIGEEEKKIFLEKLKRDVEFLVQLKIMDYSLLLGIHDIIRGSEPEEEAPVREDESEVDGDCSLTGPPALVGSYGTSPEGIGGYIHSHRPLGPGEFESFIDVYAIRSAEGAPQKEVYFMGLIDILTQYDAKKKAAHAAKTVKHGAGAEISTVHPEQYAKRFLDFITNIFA

[4] = biological target: Serine/threonine-protein kinase mTOR (Homo sapiens) (UniProt P42345); test: Inhibition of FRAP ATP labeling site in human A-375 cells at 5 uM by KiNativ Profiling analysis relative to control; format: cell-based
[5] = biological target: Serine/threonine-protein kinase Chk2 (Homo sapiens) (UniProt O96017); test: Inhibition of CHK2 Lys1 labeling site in human A-375 cells at 5 uM by KiNativ Profiling analysis relative to control; format: cell-based
Chain of Serine/threonine-protein kinase Chk2 (Homo sapiens) (O96017 whole entry): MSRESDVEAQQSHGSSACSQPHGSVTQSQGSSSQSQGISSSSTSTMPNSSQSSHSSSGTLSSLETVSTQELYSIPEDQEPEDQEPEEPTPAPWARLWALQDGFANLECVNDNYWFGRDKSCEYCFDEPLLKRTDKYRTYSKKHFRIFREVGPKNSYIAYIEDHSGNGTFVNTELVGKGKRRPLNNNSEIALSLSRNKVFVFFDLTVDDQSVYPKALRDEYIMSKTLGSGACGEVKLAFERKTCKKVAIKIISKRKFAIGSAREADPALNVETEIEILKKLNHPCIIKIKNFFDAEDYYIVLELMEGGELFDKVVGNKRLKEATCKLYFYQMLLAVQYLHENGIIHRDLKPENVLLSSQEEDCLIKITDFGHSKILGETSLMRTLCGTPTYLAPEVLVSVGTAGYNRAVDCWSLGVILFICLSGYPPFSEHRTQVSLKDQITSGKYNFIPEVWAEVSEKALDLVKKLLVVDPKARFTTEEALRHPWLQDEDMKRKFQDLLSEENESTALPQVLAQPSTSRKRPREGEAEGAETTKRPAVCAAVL
In short: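 Live A375 melanoma cells were treated with compound at 5 or 0.5 μM. The cells were then lysed, and the lysates were labeled with a lysine-reactive ATP or ADP-biotin acyl probe (KiNativ). Inhibition is the compound's protection of each kinase labeling-site peptide from probe labeling, relative to untreated control.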

[6] = biological target: Serine/threonine-protein kinase Nek6 (Homo sapiens) (UniProt Q9HC98); test: Inhibition of NEK6 Lys2 labeling site in human A-375 cells at 0.05 uM by KiNativ Profiling analysis relative to control; format: cell-based
Chain of Serine/threonine-protein kinase Nek6 (Homo sapiens) (Q9HC98 whole entry): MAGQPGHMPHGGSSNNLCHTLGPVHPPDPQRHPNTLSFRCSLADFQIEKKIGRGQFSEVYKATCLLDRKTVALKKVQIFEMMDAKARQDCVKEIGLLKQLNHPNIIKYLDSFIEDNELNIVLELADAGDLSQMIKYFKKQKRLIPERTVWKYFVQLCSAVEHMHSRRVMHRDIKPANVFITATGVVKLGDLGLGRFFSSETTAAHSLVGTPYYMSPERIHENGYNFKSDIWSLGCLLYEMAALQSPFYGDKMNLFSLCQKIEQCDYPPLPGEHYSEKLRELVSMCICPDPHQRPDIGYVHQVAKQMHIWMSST

[7] = Inhibition of p70S6K Lys2 labeling site in human A-375 cells at 5 uM by KiNativ Profiling analysis relative to control; conditions: condition cancer
[8] = biological target: Dual specificity mitogen-activated protein kinase kinase 2 (Homo sapiens) (UniProt P36507); test: Inhibition of MAP2K2 Lys2 labeling site in human A-375 cells at 0.05 uM by KiNativ Profiling analysis relative to control; format: cell-based
Chain of Dual specificity mitogen-activated protein kinase kinase 2 (Homo sapiens) (P36507 whole entry): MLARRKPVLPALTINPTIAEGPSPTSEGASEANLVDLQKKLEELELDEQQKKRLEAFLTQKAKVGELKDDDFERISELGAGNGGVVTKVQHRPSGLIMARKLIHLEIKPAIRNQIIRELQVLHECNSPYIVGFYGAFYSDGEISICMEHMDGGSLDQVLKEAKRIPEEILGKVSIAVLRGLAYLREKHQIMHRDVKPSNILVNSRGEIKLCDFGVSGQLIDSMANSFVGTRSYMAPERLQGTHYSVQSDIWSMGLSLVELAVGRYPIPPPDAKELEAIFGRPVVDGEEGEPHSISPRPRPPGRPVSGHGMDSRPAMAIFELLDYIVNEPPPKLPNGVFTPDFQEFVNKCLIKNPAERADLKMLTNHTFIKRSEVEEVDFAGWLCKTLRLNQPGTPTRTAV

[9] = biological target: Serine/threonine-protein kinase 38-like (Homo sapiens) (UniProt Q9Y2H1); test: Inhibition of NDR2 Lys1 labeling site harbouring DTGHIYAMKILR in human A-375 cells at 0.05 uM by KiNativ Profiling analysis relative to control; format: cell-based
Chain of Serine/threonine-protein kinase 38-like (Homo sapiens) (Q9Y2H1 2-464 limits assumed): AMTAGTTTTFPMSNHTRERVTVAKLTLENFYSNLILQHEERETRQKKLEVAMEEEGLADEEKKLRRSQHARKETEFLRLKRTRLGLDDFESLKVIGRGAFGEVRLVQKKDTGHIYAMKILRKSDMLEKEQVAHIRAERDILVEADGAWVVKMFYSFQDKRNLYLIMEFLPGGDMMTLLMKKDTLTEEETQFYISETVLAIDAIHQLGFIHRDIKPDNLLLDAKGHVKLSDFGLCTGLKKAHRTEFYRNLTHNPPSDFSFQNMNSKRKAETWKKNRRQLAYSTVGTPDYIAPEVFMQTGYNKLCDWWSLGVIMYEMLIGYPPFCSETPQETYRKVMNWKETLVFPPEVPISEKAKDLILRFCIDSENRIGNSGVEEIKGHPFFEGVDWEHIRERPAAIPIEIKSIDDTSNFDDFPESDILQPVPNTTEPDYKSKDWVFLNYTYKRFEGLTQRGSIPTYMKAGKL

[10] = biological target: Casein kinase I isoform delta (Homo sapiens) (UniProt P48730); test: Inhibition of CK1delta Lys2 labeling site in human A-375 cells at 0.05 uM by KiNativ Profiling analysis relative to control; format: cell-based
Chain of Casein kinase I isoform delta (Homo sapiens) (P48730 whole entry, looked up, canonical isoform): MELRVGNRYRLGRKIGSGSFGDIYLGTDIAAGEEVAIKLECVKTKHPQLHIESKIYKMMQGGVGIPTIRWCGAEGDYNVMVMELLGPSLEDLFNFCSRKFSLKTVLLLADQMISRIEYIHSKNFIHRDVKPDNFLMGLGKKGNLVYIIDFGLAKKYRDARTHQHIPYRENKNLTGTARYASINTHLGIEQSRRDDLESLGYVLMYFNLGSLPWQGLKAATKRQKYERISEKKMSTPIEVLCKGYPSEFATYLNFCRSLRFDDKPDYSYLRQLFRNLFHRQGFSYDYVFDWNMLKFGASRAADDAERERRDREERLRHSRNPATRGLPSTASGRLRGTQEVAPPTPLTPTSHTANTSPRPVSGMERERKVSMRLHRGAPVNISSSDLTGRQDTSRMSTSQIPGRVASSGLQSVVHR

[11] = Inhibition of p70S6K Lys2 labeling site in human A-375 cells at 0.05 uM by KiNativ Profiling analysis relative to control; conditions: condition cancer
[12] = biological target: T3, Aurora kinase A (Homo sapiens) (UniProt O14965); test: Inhibition of AurA ATP Loop labeling site in human A-375 cells at 5 uM by KiNativ Profiling analysis relative to control; format: cell-based
T3 sequence (whole entry): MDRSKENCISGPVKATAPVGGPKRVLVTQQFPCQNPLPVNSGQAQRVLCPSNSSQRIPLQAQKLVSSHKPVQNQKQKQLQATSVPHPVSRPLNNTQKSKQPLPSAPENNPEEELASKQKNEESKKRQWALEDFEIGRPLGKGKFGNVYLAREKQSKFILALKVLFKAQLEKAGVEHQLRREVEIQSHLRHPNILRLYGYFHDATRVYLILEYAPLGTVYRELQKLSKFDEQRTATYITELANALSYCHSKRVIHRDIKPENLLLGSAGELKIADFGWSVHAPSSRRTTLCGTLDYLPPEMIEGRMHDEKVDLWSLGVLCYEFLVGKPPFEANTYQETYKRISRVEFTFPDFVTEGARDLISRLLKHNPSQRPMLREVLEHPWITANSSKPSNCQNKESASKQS
In short: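 Live A375 melanoma cells were treated with compound at 5 or 0.5 μM, then lysed. The lysates were labeled with a lysine-reactive ATP or ADP-biotin probe. Kinase protection from probe labeling was measured by KiNativ.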

[13] = biological target: T3, Aurora kinase A (Homo sapiens); test: Inhibition of AurA ATP Loop labeling site in human A-375 cells at 0.05 uM by KiNativ Profiling analysis relative to control; format: cell-based

Chain of Mitogen-activated protein kinase kinase kinase 20 (Q9NYL2 2-800 limits assumed): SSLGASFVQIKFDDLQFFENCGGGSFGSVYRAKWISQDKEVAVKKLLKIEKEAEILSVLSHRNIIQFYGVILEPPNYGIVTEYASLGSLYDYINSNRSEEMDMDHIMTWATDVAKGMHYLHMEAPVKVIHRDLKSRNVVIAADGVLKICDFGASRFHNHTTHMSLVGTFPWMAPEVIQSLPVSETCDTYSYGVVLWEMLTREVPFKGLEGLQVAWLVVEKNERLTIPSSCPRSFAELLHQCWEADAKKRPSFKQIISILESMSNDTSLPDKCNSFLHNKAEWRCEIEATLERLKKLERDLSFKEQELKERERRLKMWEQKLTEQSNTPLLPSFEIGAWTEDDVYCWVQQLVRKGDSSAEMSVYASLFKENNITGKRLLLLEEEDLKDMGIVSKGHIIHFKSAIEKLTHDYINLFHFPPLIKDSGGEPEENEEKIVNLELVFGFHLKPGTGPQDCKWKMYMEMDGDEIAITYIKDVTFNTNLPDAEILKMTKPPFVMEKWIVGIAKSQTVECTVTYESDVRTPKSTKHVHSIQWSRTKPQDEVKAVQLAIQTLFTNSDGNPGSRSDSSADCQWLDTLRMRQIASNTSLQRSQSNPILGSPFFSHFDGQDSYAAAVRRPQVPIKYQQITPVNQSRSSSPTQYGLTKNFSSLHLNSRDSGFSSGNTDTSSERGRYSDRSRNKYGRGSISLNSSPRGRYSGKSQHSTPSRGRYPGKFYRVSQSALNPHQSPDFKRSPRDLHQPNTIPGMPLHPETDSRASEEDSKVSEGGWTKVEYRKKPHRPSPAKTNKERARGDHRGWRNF

CNc1cc(Oc2cc(C(=O)Nc3cc(N4CCN(C)CC4)cc(C(F)(F)F)c3)ccc2C)ncn1 gave an inhibition [1] of 31.8%.
CCN1CCN(Cc2ccc(NC(=O)c3ccc(C)c(/C=C/c4cnc5[nH]ccc5c4OC)c3)cc2C(F)(F)F)CC1 gave an inhibition [2] of -6.2%, an inhibition [3] of -7.3% and an inhibition [4] of -9.4%. It also gave an inhibition [5] of 11.5%, an inhibition [6] of 5.8% and an inhibition at 5 µM [7] of -15.2%. For the same compound, the inhibition [8] was -8.3%, the inhibition [9] was -0.9% and the inhibition [10] was -9.6%. It also gave an inhibition at 0.05 µM [11] of -27%, an inhibition [12] of 48.5% and an inhibition [13] of 14.1%.
CNc1cc(Oc2cc(C(=O)Nc3cc(-n4cnc(C)c4)cc(C(F)(F)F)c3)ccc2C)ncn1 gave an inhibition [1] of 43.6%.
CCN1CCN(Cc2ccc(NC(=O)c3ccc(C)c(Oc4ccnc5[nH]ccc45)c3)cc2C(F)(F)F)CC1 showed an inhibition [2] of 2%, an inhibition [3] of -1.1% and an inhibition [4] of -0.1%. It also gave an inhibition [5] of 5.1%, an inhibition [6] of 10.6% and an inhibition at 5 µM [7] of -45.5%. It also gave an inhibition [8] of 6.1%, an inhibition [9] of 5.4% and an inhibition [10] of -0.7%. The inhibition at 0.05 µM [11] was -7.2%, the inhibition [12] was 31.4% and the inhibition [13] was 32.5%.
